ChEMBL document CHEMBL1156775 (J Med Chem, 2010)

Assays:
[1] = molecular target: Kappa-type opioid receptor (Homo sapiens, UniProt P41145); test: Displacement of [3H]U69593 from human kappa opioid receptor expressed in CHO cells; type: cell-based
[2] = molecular target: Mu-type opioid receptor (Homo sapiens, UniProt P35372); test: Displacement of [3H]DAMGO from human mu opioid receptor expressed in CHO cells; type: cell-based
[3] = organism: Homo sapiens; test: Selectivity ratio of Ki for human delta opioid receptor to Ki for human mu opioid receptor
[4] = organism: Homo sapiens; test: Selectivity ratio of Ki for human kappa opioid receptor to Ki for human mu opioid receptor
[5] = molecular target: Delta-type opioid receptor (Homo sapiens, UniProt P41143); test: Displacement of [3H]naltrindole from human delta opioid receptor expressed in CHO cells; type: cell-based
Outline: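 CHO cells stably expressing a single human opioid receptor were grown in DMEM with 10% FBS and penicillin/streptomycin at 37 °C in 5% CO2. Their membranes were incubated with radioligand and 12 concentrations of test compound at 25 °C in 50 mM Tris-HCl, pH 7.5.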

Chain of Delta-type opioid receptor (P41143 whole entry): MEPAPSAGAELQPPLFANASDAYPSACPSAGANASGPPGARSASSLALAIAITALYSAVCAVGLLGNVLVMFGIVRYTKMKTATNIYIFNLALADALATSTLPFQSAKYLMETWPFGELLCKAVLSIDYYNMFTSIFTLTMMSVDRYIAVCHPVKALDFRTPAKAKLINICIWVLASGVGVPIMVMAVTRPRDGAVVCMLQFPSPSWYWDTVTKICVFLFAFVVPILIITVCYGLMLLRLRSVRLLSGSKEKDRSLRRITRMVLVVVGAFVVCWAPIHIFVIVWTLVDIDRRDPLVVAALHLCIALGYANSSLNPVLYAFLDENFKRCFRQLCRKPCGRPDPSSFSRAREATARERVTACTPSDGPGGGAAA
Chain of Kappa-type opioid receptor (P41145 whole entry): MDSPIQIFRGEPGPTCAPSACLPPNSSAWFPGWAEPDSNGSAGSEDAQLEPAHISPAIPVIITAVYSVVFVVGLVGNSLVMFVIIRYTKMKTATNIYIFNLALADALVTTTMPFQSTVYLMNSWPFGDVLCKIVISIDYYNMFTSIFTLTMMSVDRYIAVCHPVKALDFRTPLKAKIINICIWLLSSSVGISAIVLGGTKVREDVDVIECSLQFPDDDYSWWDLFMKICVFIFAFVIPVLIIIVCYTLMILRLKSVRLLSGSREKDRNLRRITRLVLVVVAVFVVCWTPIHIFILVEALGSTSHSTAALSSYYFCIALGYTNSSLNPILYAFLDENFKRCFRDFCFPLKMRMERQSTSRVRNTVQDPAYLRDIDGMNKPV
Chain of Mu-type opioid receptor (P35372 whole entry): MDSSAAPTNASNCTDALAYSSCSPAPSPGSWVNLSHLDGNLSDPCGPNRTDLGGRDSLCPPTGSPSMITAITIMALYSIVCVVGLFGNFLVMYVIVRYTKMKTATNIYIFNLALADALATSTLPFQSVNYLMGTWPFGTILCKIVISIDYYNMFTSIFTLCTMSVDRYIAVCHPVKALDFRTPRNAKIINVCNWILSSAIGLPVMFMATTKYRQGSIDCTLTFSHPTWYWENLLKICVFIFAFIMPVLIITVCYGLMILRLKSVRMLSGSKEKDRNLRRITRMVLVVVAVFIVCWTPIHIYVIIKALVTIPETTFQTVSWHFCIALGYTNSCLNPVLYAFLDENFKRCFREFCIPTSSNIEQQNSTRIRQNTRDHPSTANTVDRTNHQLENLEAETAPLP

SMILES | Ki [1] [nM] | Ki [2] [nM] | Ratio Ki [3] | Ratio Ki [4] | Ki [5] [nM]
O=C(Nc1ccc(I)cc1)Oc1ccc2c(c1)[C@@]13CCCC[C@H]1[C@@H](C2)N(CC1CCC1)CC3 | 0.99 | 1.1 | 68 | 1 | 67
COc1ccc(CN(Cc2ccc(OC)cc2)c2ccc3c(c2)[C@@]24CCCC[C@H]2[C@@H](C3)N(CC2CC2)CC4)cc1 | 3.9 | 2.5 | 48 | 2 | 120
CCCNCc1cc2c(cc1O)[C@@]13CCCC[C@H]1[C@@H](C2)N(CC1CCC1)CC3 | 350 | 330 | – | 1 | > 10000
O/N=C\c1cc2c(cc1O)[C@@]13CCCC[C@H]1[C@@H](C2)N(CC1CCC1)CC3 | – | – | 47 | 0.16 | –
NCc1cc2c(cc1O)[C@@]13CCCC[C@H]1[C@@H](C2)N(CC1CCC1)CC3 | 140 | 290 | – | 0.5 | > 10000
Ic1ccc(CN(Cc2ccc(I)cc2)c2ccc3c(c2)[C@@]24CCCC[C@H]2[C@@H](C3)N(CC2CCC2)CC4)cc1 | 16 | 16 | 60 | 1 | 960
CCCCC(O)c1cc2c(cc1O)[C@@]13CCCC[C@H]1[C@@H](C2)N(CC1CCC1)CC3 (mixture of isomers) | 13 | 17 | 6 | 1 | 72
CN1CC[C@]23CCCC[C@H]2[C@H]1Cc1ccc(NC(=O)Nc2ccc(I)cc2)cc13 | 280 | 17 | 18 | 16 | 300
COc1ccc(Nc2ccc3c(c2)[C@@]24CCCC[C@H]2[C@@H](C3)N(CC2CCC2)CC4)cc1 | 0.59 | 0.61 | 3 | 1 | 19
O=C(Nc1ccc(I)cc1)Oc1ccc2c(c1)[C@@]13CCCC[C@H]1[C@@H](C2)N(CC1CC1)CC3 | 0.6 | 0.58 | 24 | 1 | 14.6
CN1CC[C@]23CCCC[C@H]2[C@H]1Cc1ccc(OC(=O)Nc2ccc(I)cc2)cc13 | 5.2 | 0.34 | 4 | 15 | 160
CCN(CCCCCCN(CC)Cc1cc2c(cc1O)[C@@]13CCCC[C@H]1[C@@H](C2)N(CC1CCC1)CC3)Cc1cc2c(cc1O)[C@@]13CCCC[C@H]1[C@@H](C2)N(CC1CCC1)CC3 | 54 | 64 | 13 | 1 | 710
Oc1cc2c(cc1C(O)CCCCCCCCCCC(O)c1cc3c(cc1O)[C@@]14CCCC[C@H]1[C@@H](C3)N(CC1CCC1)CC4)C[C@@H]1[C@@H]3CCCC[C@]23CCN1CC1CCC1 (mixture of isomers) | 31 | 35 | 24 | 1 | 730
O=C(Nc1ccc(I)cc1)Nc1ccc2c(c1)[C@@]13CCCC[C@H]1[C@@H](C2)N(CC1CC1)CC3 | 12 | 23 | 4 | 0.5 | 94
O=C(Nc1ccccc1)Nc1ccc2c(c1)[C@@]13CCCC[C@H]1[C@@H](C2)N(CC1CC1)CC3 | 1.6 | 3.9 | 4 | 0.5 | 16
O=C(CCCCC(=O)NCc1cc2c(cc1O)[C@@]13CCCC[C@H]1[C@@H](C2)N(CC1CCC1)CC3)NCc1cc2c(cc1O)[C@@]13CCCC[C@H]1[C@@H](C2)N(CC1CCC1)CC3 | 30 | 36 | 21 | 1 | –
c1ccc(CNc2ccc3c(c2)[C@@]24CCCC[C@H]2[C@@H](C3)N(CC2CC2)CC4)cc1 | 0.34 | 0.26 | 112 | 1.4 | 29
Oc1cc2c(cc1C(O)CCCCC(O)c1cc3c(cc1O)[C@@]14CCCC[C@H]1[C@@H](C3)N(CC1CCC1)CC4)C[C@@H]1[C@@H]3CCCC[C@]23CCN1CC1CCC1 (mixture of isomers) | 67 | 74 | 24 | 1 | 1600

SMILES | Ki [1] [nM] | Ki [2] [nM] | Ratio Ki [3] | Ratio Ki [4] | Ki [5] [nM]
Oc1cc2c(cc1CNCCCCCCCCNCc1cc3c(cc1O)[C@@]14CCCC[C@H]1[C@@H](C3)N(CC1CCC1)CC4)C[C@@H]1[C@@H]3CCCC[C@]23CCN1CC1CCC1 | 40 | 24 | 42 | 2 | 1000
OCc1cc2c(cc1O)[C@@]13CCCC[C@H]1[C@@H](C2)N(CC1CCC1)CC3 | 86 | 360 | – | 0.25 | > 10000
Oc1cc2c(cc1CNCCCCNCc1cc3c(cc1O)[C@@]14CCCC[C@H]1[C@@H](C3)N(CC1CCC1)CC4)C[C@@H]1[C@@H]3CCCC[C@]23CCN1CC1CCC1 | 4.9 | 6.8 | 28 | 0.7 | 190
CN1CC[C@]23CCCC[C@H]2[C@H]1Cc1cc2c(cc13)OCN(Cc1ccccc1)C2 | 310 | 110 | – | 3 | > 10000
COc1ccc(Nc2ccc3c(c2)[C@@]24CCCC[C@H]2[C@@H](C3)N(CC2CC2)CC4)cc1 | 0.03 | 0.026 | 65 | 1 | 1.7
Ic1ccc(CNc2ccc3c(c2)[C@@]24CCCC[C@H]2[C@@H](C3)N(CC2CCC2)CC4)cc1 | 5.8 | 5.4 | 35 | 1.1 | 190
c1ccc(Nc2ccc3c(c2)[C@@]24CCCC[C@H]2[C@@H](C3)N(CC2CCC2)CC4)cc1 | 1.5 | 1.7 | 2 | 1 | 39
OCCCCCCCCCCC(O)c1cc2c(cc1O)[C@@]13CCCC[C@H]1[C@@H](C2)N(CC1CCC1)CC3 (mixture of isomers) | 26 | 36 | 23 | 1 | 610
c1ccc(CNc2ccc3c(c2)[C@@]24CCCC[C@H]2[C@@H](C3)N(CC2CCC2)CC4)cc1 | 2.8 | 1.7 | 76 | 1.6 | 130
Oc1cc2c(cc1CNCCCCCCNCc1cc3c(cc1O)[C@@]14CCCC[C@H]1[C@@H](C3)N(CC1CCC1)CC4)C[C@@H]1[C@@H]3CCCC[C@]23CCN1CC1CCC1 | 37 | 76 | 12 | 0.5 | 850
COc1ccc(CNc2ccc3c(c2)[C@@]24CCCC[C@H]2[C@@H](C3)N(CC2CC2)CC4)cc1 | 0.51 | 0.31 | 65 | 2 | 20
CCC(O)c1cc2c(cc1O)[C@@]13CCCC[C@H]1[C@@H](C2)N(CC1CCC1)CC3 (mixture of isomers) | 72 | 180 | – | 0.3 | > 10000
c1ccc(Nc2ccc3c(c2)[C@@]24CCCC[C@H]2[C@@H](C3)N(CC2CC2)CC4)cc1 | 0.047 | 0.08 | 68 | 0.5 | 5.4
CN1CC[C@]23CCCC[C@H]2[C@H]1Cc1ccc(NC(=O)Nc2ccccc2)cc13 | 340 | 11 | 29 | 31 | 320
O=C(Nc1ccc(I)cc1)Nc1ccc2c(c1)[C@@]13CCCC[C@H]1[C@@H](C2)N(CC1CCC1)CC3 | 28 | 24 | 4 | 0.5 | 250
Ic1ccc(CNc2ccc3c(c2)[C@@]24CCCC[C@H]2[C@@H](C3)N(CC2CC2)CC4)cc1 | 0.79 | 0.71 | – | – | 34
CCN(CCCCN(CC)Cc1cc2c(cc1O)[C@@]13CCCC[C@H]1[C@@H](C2)N(CC1CCC1)CC3)Cc1cc2c(cc1O)[C@@]13CCCC[C@H]1[C@@H](C2)N(CC1CCC1)CC3 | 44 | 160 | 7 | 0.3 | 1100
CN1CC[C@]23CCCC[C@H]2[C@H]1Cc1cc(CNCc2ccccc2)c(O)cc13 | 380 | 190 | – | 2 | > 10000
